UPR XBP1 act – adaptive UPR (XBP1) activation. CHO-XBP1 luciferase reporter, IRE1-XBP1 UPR activation, luminescence; percent of tunicamycin response, DMSO as zero. activation, % at 20 µM. 330,000 compounds, 0.33% hits. AID 463104;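 active = versus positive control, 20 µM dose yields 30% or more activation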
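Test system: CHO-XBP1 luciferase reporter cells | Buffer or medium: Serum-containing F12 medium, 10% FBS | Schedule: 6 h compound exposure at 37 °C, 5% CO2 | Detection: Steady-Glo luciferase glow luminescence, 10 min after reagent addition | Read-out basis: Activation, % of tunicamycin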
Dynein cargo inh – dynein cargo transport inhibition | 3617.4 mouse cells, GR-EGFP nuclear translocation imaging; test concentration mostly 20 µM; stimulated with dexamethasone, 1 µM; hits give low values | z-score, hits read low | 220,000 compounds, 0.47% hits;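 active = plate z-score of nuclear minus cytoplasmic receptor signal below a set negative limit, without overly bright fluorescence or cell loss, cut at about -3.5 in these data, passing the limit was not always enough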;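 also: z-score of nuclear minus cytoplasmic ring GR-EGFP intensity difference per well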
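Buffer or medium – tet-free medium with charcoal-stripped serum · Signal – automated 10x imaging of fixed Hoechst-stained cells · Also added – dexamethasone agonist, 1.0 µM final, for 30 min · Incubation – induction 48 h, compound 1 h, agonist 30 min · Read-out – GR-EGFP nuclear translocation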
L major viab – inhibitors of Leishmania major promastigote growth | Leishmania major promastigotes, resazurin fluorescence viability | inhibition, % at 10 µM | 200,000 compounds, 9% hits | AID 1063; in the data active = inhibition above about 50%;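 also: promastigotes grown with compound for 44 hours at 28 °C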
CHOP inh – blocks CHOP induction under ER stress; CHO-K1 CHOP-promoter luciferase, tunicamycin-induced, 15-18 h; inhibition, % at 10 µM; 220,000 compounds, 3.8% hits;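 active = compounds that reduced the stress-induced luciferase reporter signal by more than about 70% of percent inhibition, limit read from the data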
T cruzi inh – blocks replication of Trypanosoma cruzi; T. cruzi beta-gal in NIH3T3, luminescence, 90 h; inhibition, % (test concentration not listed); 300,000 compounds, 1.4% hits;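 active = mean inhibition across valid replicates above about 55%, limit read from the data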;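 also: signal also drops with host cell toxicity which is not excluded here; higher percent means less beta-gal luminescence so fewer parasites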
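System: NIH/3T3 fibroblasts plus reporter T. cruzi. Medium: DMEM plus 2% FBS. Probe or stimulus: 5000 reporter trypomastigotes per well. Compound: single 50 nL compound addition per well in DMSO. Incubation: co-culture of at least 90 h after 3 h attachment. Detection: GalScreen β-gal luminescence, detergent lysis, 60 min. Evaluation: parasite load inhibition, %.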
UPR CHOP act – apoptotic UPR (CHOP) activation. activation, % at 10 µM. AID 449763. 330,000 compounds, 0.34% hits. CHO-CHOP luciferase reporter, luminescence; percent of tunicamycin response over DMSO baseline;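 active = at 10 µM dose, activation of 40% or more, normalized to positive control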
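System: CHO-CHOP luciferase reporter cell line; amount: 500 cells/well; buffer or medium: F12 medium containing 10% fetal bovine serum; incubation: 6 h compound exposure at 37 °C after overnight seeding; measured by: luciferase luminescence after 10 min with Steady-Glo reagent; evaluation: % reporter activation, DMSO baseline versus tunicamycin full activation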
A number is an active result; - = inactive; . = no result shown. Only a selection was taken, and hits are over-represented in it overall.

SMILES | UPR XBP1 act | Dynein cargo inh | L major viab | CHOP inh | T cruzi inh | UPR CHOP act
Fc1ccc2c(c1)/C(=N/Nc1ccccn1)CCS2 | - | - | 55 | - | - | -
CC1CN(c2ccc([N+](=O)[O-])cc2Cl)CCN1S(C)(=O)=O (stereo not drawn) | - | - | . | - | - | -
O=C(CSc1nc(=O)n2ccccc2n1)N1N=C(c2cccs2)CC1c1ccc(F)cc1 (stereo not drawn) | - | . | . | . | 58 | -
Fc1ccccc1C1c2[nH]c3ccccc3c2CCN1Cc1cccn1-c1ncccn1 (stereo not drawn) | - | - | - | - | 77 | -
O=C(NCCCN1CCOCC1)c1cc2ccccc2o1 | - | - | 79.5 | - | - | -
CC(=O)[C@]1(O)Cc2c(O)c3c(c(O)c2[C@@H](O[C@H]2C[C@H](N)[C@H](O)[C@H](C)O2)C1)C(=O)c1ccccc1C3=O | - | . | . | - | 55 | -
CCOC(=O)c1sc(NC(=O)c2ccc(Cl)s2)cc1C | - | - | - | - | - | -
Cc1c(Cl)ccc2c(C(=O)NC(C)c3ccncc3)cc(-c3ccncc3)nc12 (stereo not drawn) | - | - | - | 79 | - | -
COc1ccc(S(=O)(=O)N2CCCC2C(=O)Nc2nc3c(s2)CCCC3)cc1 (stereo not drawn) | - | - | 90 | - | - | -
CCN1CCN(C(=S)c2ccc(Cl)cc2)CC1 | - | - | 88 | - | - | -
CS(=O)(=O)c1ncc(Cl)c(C(=O)Nc2ccc(OC(F)F)cc2)n1 | - | . | . | . | 55 | -
Cc1ccc(N=C2NC(=O)/C(=C/c3cccn3C)S2)cc1 | - | - | . | - | - | -
COc1ccc(NC(=O)CN(C)CC(=O)Nc2cccc(S(=O)(=O)N(C)c3ccccc3)c2)cc1 | - | - | 81 | - | - | -
COc1ccc(CCN(C)Cc2ccc(OC)c(OCc3ccccc3)c2)cc1OC | - | - | - | - | - | -
CCC(C)c1ccccc1NC(=O)CN1CCN(C/C=C/c2ccccc2)CC1 (stereo not drawn) | - | - | 96.4 | 75.0 | - | -
CCN(CC)c1ccc(/C=N/NC(=O)CCC(=O)NCc2ccccc2)c(O)c1 | - | - | 97.6 | - | - | -
Cc1cccc2c(N)c3c(nc12)CCCC3 (tested in a mixture with another compound) | . | - | 66.6 | - | . | .
Cc1[nH]c2ccccc2c1CCN(Cc1cccnc1)C(=S)Nc1ccc(F)cc1 | - | - | 100 | - | - | -
O=c1c(Cc2ccc(F)cc2)c(O)ccn1Cc1ccc(Cl)cc1Cl | - | - | - | 83 | - | -
CC1=CC(C)(C)N(S(=O)(=O)c2ccc(F)cc2)c2ccc(C)cc21 | - | - | - | . | - | -
O=C(CNC(=O)c1ccc(C(F)(F)F)cc1)NC1CC1 | - | . | . | . | . | -
C#CCOCCOCCOCCNc1nc(N2CCN(C(=O)CCCCCCCCCCNC(=O)[C@H](CO)n3cc(CCCSC)nn3)CC2)nc(N2CCN(C(=O)CCCCCCCCCCNC(=O)[C@H](CCCCN)n3cc(C[C@@H](C)CC)nn3)CC2)n1 | - | . | . | . | 55 | -
Cc1ccc(NC(=O)C2CC(=O)Nc3ncnn32)c(C)c1 (stereo not drawn) | - | - | . | - | - | -
O=C(CNC(=O)c1ccccc1F)N/N=C\C=C\c1ccccc1 | - | . | . | . | - | -
O=[N+]([O-])c1ccc(N/N=C/c2sc(N3CCOCC3)nc2-c2ccccc2)c(S(=O)(=O)Nc2ccc(Cl)cc2)c1 | . | - | 66 | 86 | 84 | .
SMILES | UPR XBP1 act | Dynein cargo inh | L major viab | CHOP inh | T cruzi inh | UPR CHOP act
CCNC(=O)CSc1nnc(-c2cccc(S(=O)(=O)N3CCOCC3)c2)o1 | - | . | . | . | . | -
NNc1nc2ccc(F)cc2s1 | - | - | 96.4 | - | - | -
CCOC(=O)c1c(NC(=O)COC(=O)Cn2cnc3ccccc32)sc2c1CCC(C)C2 (stereo not drawn) | . | - | - | 71.9 | . | .
CC1(C)CC(=O)C2=C(C1)Oc1ncn(Cc3ccco3)c(=N)c1C2c1ccccc1 (stereo not drawn) | - | - | - | - | - | -
COc1cccc(N2CCN(c3nc(C)cc(=O)[nH]3)CC2)c1 | - | . | . | . | - | -
C/C(=N\NC(=O)Cn1c(-c2ccccn2)nc2ccccc21)c1cccc(O)c1 | - | - | - | - | - | -
CNC(=S)N(CCc1c(C)[nH]c2ccc(F)cc12)Cc1cccnc1 | - | . | . | . | - | -
CCOCCCNC(=O)C1CCCN1S(=O)(=O)c1ccc(Cl)cc1 (stereo not drawn) | - | - | 93 | - | - | -
COc1cccc(/C=N/Nc2nc3ccccc3n3cnnc23)c1 | - | - | - | - | - | -
CCCCNC(=O)C1C2C=CC3(CN(Cc4ccccc4Cl)C(=O)C13)O2 (stereo not drawn) | - | - | - | - | - | -
COC(=O)c1ccc(C2CC(=O)NC3=C2C(=O)CCC3)cc1 (stereo not drawn) | - | - | - | - | - | -
CCOC(=O)C1CCN(C(=O)C2CCCN(S(=O)(=O)c3ccc(OCC)c(Cl)c3)C2)CC1 (stereo not drawn) | - | . | . | . | - | -
Cc1ccc(N/N=C(\C#N)C(N)=S)cc1C | - | - | 50 | - | - | -
CC(C)(NO)/C(=N\O)c1ccc(Cl)cc1 | - | - | - | - | - | -
CCn1c(Sc2ccc([N+](=O)[O-])cn2)nnc1-c1ccco1 | - | - | - | - | - | -
COC(=O)c1sccc1NC(=O)c1ccc(C)o1 | - | - | - | - | - | -
Cc1ccc(NC(=O)COC(=O)c2nn(C)c(=O)c3ccccc23)cc1F | - | . | . | . | . | -
O=C1COc2ccc(-c3csc(=Nc4ccc(OC(F)F)cc4)n3CC3CCCO3)cc2N1 (stereo not drawn) | - | - | 99 | 78 | - | -
CCN(CC)CCCNC(=O)c1ccc(S(=O)(=O)Nc2ccc(C)c(C)c2)cc1 | - | . | . | . | . | -
CCOC(=O)C1=C(NC(=S)NC(=O)c2ccccc2)c2ccccc2CC1C(C)C (stereo not drawn) | - | - | - | 89 | - | -
CCC(C)c1ccc(NC(=S)NC2CCN(Cc3ccccc3)CC2)cc1 (stereo not drawn) | - | - | 87 | 87 | - | -
Cc1ccc2nc(N(CCCN(C)C)C(=O)c3ccc(S(=O)(=O)N4CCOCC4)cc3)sc2c1 | - | . | . | . | 59.7 | -
CCc1nnc(NC(=O)CSc2nc(-c3ccccc3)nc3ccccc23)s1 | - | - | - | 90.3 | - | -
CCN(c1ccccc1)S(=O)(=O)c1cc(C(=O)Nc2ccc(F)c(F)c2)ccc1F | - | - | - | 71 | - | -
CCCCN(CC)CCCNC(=S)Nc1ccc2nc(N3CCN(C)CC3)cc(C)c2c1 | - | - | 56 | - | - | -
O=C(NCCS(=O)(=O)N1CCN(c2ccccc2)CC1)c1ccccc1F | - | . | . | . | - | -
Cc1cccc(CS(=O)(=O)c2ncc(Cl)c(C(=O)Nc3c(C)cccc3C)n2)c1 | - | . | . | . | - | -
CN(Cc1ccccc1)S(=O)(=O)c1ccc(C(=O)Nc2nnc(C3CC3)o2)cc1 | - | - | 99.2 | . | - | -
